Screening data: PubChem BioAssay, Broad Institute
Only a selection was taken, and hits are over-represented in it overall.
INS-1E rescue – protection of INS-1E cells from cytokine death, primary screen, ATP luminescence, single point; protection from cytokine-induced ATP loss, % at 10 µM; INS-1E cytokine-induced death, 48 h; normalised: neutral wells 0, positive control 100; hit rate 0.1% among 20,000; AID 488910, 2010;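 active = mean replicate protection from cytokine-induced ATP loss at least 50% and at least 75% of replicates each reaching 50%; inconclusive = meets only one of the two criteria, mean or replicate share; inactive = fails both the mean and replicate share criteria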
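Test system: INS-1E rat cells | Quantity: 8000 cells per well | Medium: Phenol-red-free RPMI with 5% fetal bovine serum | Reagent: Cytokine cocktail of IFN-γ, TNF-α and IL-1β | Doses: One compound concentration, pin transfer | Timing: 48 h co-treatment, 10 min post-lysis read | Technique: Luminescent ATP assay (CellTiter-Glo)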
YB-1 expression – inhibitors of YB-1 gene expression, primary screen, cell-based, fluorescence. U2OS, qRT-PCR YB-1 vs CDIP delta delta Cp, 16 h; active compounds read high; zero = DMSO, each unit about twofold. delta delta Cp (YB-1 minus CDIP) (no concentration beside the values). hit rate 0.37% among 30,000. AID 434959, 2010;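 active = delta delta Cp rounded down to an integer at or above 3, about 3 SD of DMSO wells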;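 also: higher means less YB-1 transcript or more CDIP transcript relative to DMSO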
T cruzi intra – inhibitors of intracellular Trypanosoma cruzi, primary screen, cell-based, plate reader, single point, set 2. activity score (inhibition), % at 5.01 µM. intracellular Trypanosoma cruzi in host cells. AID 651903, 2012. hit rate 4.9% among 22,000; in the data active = activity score above about 55%; inconclusive = no clear call, values can overlap the other calls;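 also: parasites and compound incubated about four days before reading; 0% = median of neutral control wells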
* marks the source's active call; other numbers are inactive results; ? = inconclusive; nt = no result shown.

SMILES | INS-1E rescue | YB-1 expression | T cruzi intra
C[C@@H]1CN([C@H](C)CO)C(=O)c2cc(NS(=O)(=O)c3ccccc3)ccc2O[C@@H]1CN(C)Cc1ccc(-c2ccccc2)cc1 | -27.7 | -0.374 | 65.9*
COC(=O)C[C@H]1C(C)(C)[C@@H](OC(C)=O)[C@@H]2CC3=C4CC(=O)O[C@@H](c5ccoc5)[C@]4(C)CCC3[C@@]1(C)C2=O (some centres undefined) | nt | -0.0961 | nt
C[C@H]1CN([C@@H](C)CO)C(=O)c2cccc(NC(=O)Nc3ccc(C(F)(F)F)cc3)c2O[C@H]1CN(C)C(=O)Nc1ccc(F)cc1 | -57.0 | 0.515 | 59.8*
COc1ccc(C2=Nc3ccccc3SC(c3ccccc3)C2)cc1 (centres undefined) | nt | -0.0223 | nt
O=C(O)CSc1n[nH]c(-c2cccs2)n1 | nt | -0.551 | nt
C[C@@H]1CN([C@@H](C)CO)C(=O)c2cccc(NC(=O)Nc3ccc(C(F)(F)F)cc3)c2O[C@H]1CN(C)Cc1ccc(Cl)c(Cl)c1 | -51.9 | 0.0205 | 78.5*
CCCCCCCC1OC(=O)CCC(O)/C=C\C(O)C1O (centres undefined) | nt | -0.119 | nt
O=C(Nc1ccccc1C(=O)O)OCC1c2ccccc2-c2ccccc21 | nt | -0.0446 | nt
Cc1c(C)n(Cc2ccc(Br)cc2)c(=O)n(Cc2ccc(Br)cc2)c1=O | nt | 0.0301 | nt
Cc1ccc(C(=O)OC[C@H]2O[C@H](c3nnc4ncccn34)C[C@@H]2OC(=O)c2ccc(C)cc2)cc1 | nt | -0.53 | nt
Cc1ccc(S(=O)(=O)/C(C#N)=C/Nc2cc(C(F)(F)F)cc(C(F)(F)F)c2)cc1 | nt | -0.157 | nt
COc1ccc(CN(C)C[C@H]2OCCCC[C@@H](C)Oc3ccc(NS(=O)(=O)c4ccc(Cl)cc4)cc3C(=O)N([C@H](C)CO)C[C@@H]2C)cc1 | -9.7 | -0.201 | ?
Cc1cc(C(=O)N(c2ccccc2)C(C)C2CC2)c(Cl)cc1Cl (centres undefined) | nt | -0.802 | nt
COc1ccc(NC(=O)Nc2cccc3c2O[C@H](CN(C)C(=O)Nc2c(C)noc2C)[C@H](C)CN([C@H](C)CO)C3=O)cc1 | 0.5 | 5.89* | -4.1
C[C@@H]1CCCCO[C@@H](CN(C)C(=O)Nc2cccc3ccccc23)[C@@H](C)CN([C@H](C)CO)C(=O)c2cc(NC(=O)Nc3cccc4ccccc34)ccc2O1 | -9.1 | -0.34 | -10.3
COC(=O)CCCCCCC(=O)N/N=C/c1ccc(-c2cccc(Cl)c2)o1 | 4.5 | -0.15 | 26.9
COc1ccc(S(=O)(=O)N(C)C[C@@H]2Oc3ncc(C#Cc4ccc(C(F)(F)F)cc4)cc3C(=O)N([C@H](C)CO)C[C@@H]2C)cc1 | -4.2 | 0.306 | 82.4*
Oc1ccc(CCCCC(O)CCc2ccc(O)cc2)cc1 (centres undefined) | nt | 0.0148 | nt
C[C@H](CO)N1C[C@H](C)[C@H](CN(C)Cc2ccc(C(=O)Nc3ccccc3N)cc2)Oc2ccc(NS(=O)(=O)c3cccs3)cc2C1=O | 11.0 | -0.382 | 65.4*
C[C@@H]1CN([C@H](C)CO)C(=O)c2cccc(NC(=O)Nc3ccc(C(F)(F)F)cc3)c2O[C@@H]1CN(C)Cc1ccc(Cl)c(Cl)c1 | -64.1 | 0.255 | 85.3*
Cc1cccc(CN(C)C[C@@H]2Oc3ncc(C#CCN(C)C)cc3C(=O)N([C@H](C)CO)C[C@@H]2C)c1 | nt | -0.0172 | 2.7
Cc1ccc(/C=N/NC(=O)CCCCCC(=O)O)o1 | -3.5 | -0.493 | -15.3
C[C@@H]1CN([C@H](C)CO)C(=O)Cc2cc(NC(=O)Nc3ccccc3)ccc2O[C@@H]1CN(C)Cc1ccc2c(c1)OCO2 | 5.7 | -0.14 | 11.9
C[C@@H]1CN([C@H](C)CO)C(=O)Cc2cc(NC(=O)Nc3ccc4c(c3)OCO4)ccc2O[C@H]1CN(C)C | 1.6 | 10.9* | -8.2
C[C@H](CO)N1C[C@H](C)[C@@H](CN(C)Cc2ccc(C(F)(F)F)cc2)Oc2ccc(NS(=O)(=O)c3cccs3)cc2C1=O | -12.5 | 0.488 | 60.1*
C[C@H]1CN([C@@H](C)CO)C(=O)c2cccc(NC(=O)NC3CCCCC3)c2O[C@H]1CN(C)Cc1ccc(Oc2ccccc2)cc1 | -32.4 | 0.307 | 26.7
C[C@@H]1CN([C@H](C)CO)C(=O)c2cccc(NC(=O)c3cnccn3)c2O[C@H]1CN(C)Cc1ccc(Cl)c(Cl)c1 | -11.2 | 0.0819 | 28.2
C[C@@H]1CN([C@@H](C)CO)C(=O)c2cccc(NC(=O)CCCCCC(=O)Nc3ccccc3N)c2O[C@@H]1CN(C)Cc1ccc(Cl)c(Cl)c1 | 19.2 | -0.129 | 52.1
